Experimental data pooled from the literature.
Lines come from different studies, so protocols differ.
Target: Serine/threonine-protein kinase pim-1 (PIM1, Homo sapiens, UniProt P11309)

`COc1ncccc1-c1cnn2ccc(N3CCN(C(=O)OC(C)C)CC3)nc12` gave a remaining binding of 100% (binding, competition with immobilised ligand; 1 µM).
`Cn1cncc1[C@@](O)(COc1ccc(C#N)cc1-c1ccc(OC(F)(F)F)cc1)c1ccc(C#N)cc1` gave a remaining binding of 100% (cell-free assay, competition with immobilised ligand; 1 µM).
The inhibition of `Cn1cc(-c2cc(F)cc(N3CCn4c(cc5c4CCCC5)C3=O)c2CO)cc(Nc2ccc(N3CCN(C4COC4)CC3)cn2)c1=O` is reported as 11% (enzyme activity, inhibitor; 0.1 µM).
`O=c1[nH]c2ccccc2n1C1CCN(Cc2ccc(-c3[nH]c4cc5ncnc5cc4nc3-c3ccccc3)cc2)CC1` gave a remaining signal of 106% (cell-free assay; 0.5 µM).
For `Cn1cc(-c2cccc(N3CCc4c(sc5c4CC(C)(C)C5)C3=O)c2CO)cc(Nc2ccncn2)c1=O`, the inhibition was 2% (enzyme activity, inhibitor; 1 µM).
`CC(C)(C)c1cc(C=C(C#N)C#N)cc(Br)c1O` has a remaining activity of 94.7% (enzyme activity, inhibitor; 0.5 µM).
`N#CC1(c2ccccn2)CCN(Cc2cc(C(=O)O)c(=O)n3ccccc23)CC1` gave a remaining binding of 99% (cell-free assay, competition with immobilised ligand; 1 µM).
For `Cc1nn(C)cc1-c1nc2c(N3CCN(Cc4ccc(Cl)cc4)CC3)c(Cl)cnc2[nH]1`, the remaining binding was 100% (binding, competition with immobilised ligand; 1 µM).
